Here are results for twelve compounds from ChEMBL document CHEMBL1139941, “Development of 6-benzyl substituted 4-aminocarbonyl-1,4-diazepane-2,5-diones as orally active human chymase inhibitors” (Bioorg Med Chem Lett, 2007).

The test system of series [1] is Mus musculus. Description: Inhibition of DNFB-induced ear edema in mouse chronic dermatitis model at 10 mg/kg, po after 24 hrs relative to control. It is filed as functional. In outline:
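Mouse chronic dermatitis model: DNFB painted repeatedly; compound dosed orally at 10 mg/kg once daily throughout the experimental period. Ear thickness read 24 h after the sixth DNFB painting; inhibition ratio calculated versus vehicle, significance by Student's t test.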

The nature of series [2]: Inhibition of bovine alpha chymotrypsin. Also on record: species or system Bos taurus.
A short description of series [3]: Inhibition of bovine trypsin. Also on record: species or system Bos taurus.
The next series concerns the target T1, Cathepsin G (Homo sapiens, UniProt P08311).
T1 sequence (P08311 whole entry): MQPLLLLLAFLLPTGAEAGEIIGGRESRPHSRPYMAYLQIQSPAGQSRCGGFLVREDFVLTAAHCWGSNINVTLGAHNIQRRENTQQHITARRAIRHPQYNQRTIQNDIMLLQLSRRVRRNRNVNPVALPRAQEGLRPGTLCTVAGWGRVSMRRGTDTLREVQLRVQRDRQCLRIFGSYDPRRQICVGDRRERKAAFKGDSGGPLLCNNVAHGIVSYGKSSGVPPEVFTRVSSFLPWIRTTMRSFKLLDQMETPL
Description: Inhibition of human cathepsin G.

Series [4] is described as follows: Stability in aqueous solution in pH 7 at 10 uM. Format: physicochemical. Put shortly:
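Compound at 10 µM incubated at 37 °C in 0.1 M phosphate buffer, pH 7.0, sampled at 0, 4 and 8 h; fraction remaining quantified by HPLC and reported as half-life.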

A short description of series [5]: Inhibition of human elastase.
Another series addresses T2, Chymase (Homo sapiens, UniProt P23946).
T2 sequence (P23946 whole entry): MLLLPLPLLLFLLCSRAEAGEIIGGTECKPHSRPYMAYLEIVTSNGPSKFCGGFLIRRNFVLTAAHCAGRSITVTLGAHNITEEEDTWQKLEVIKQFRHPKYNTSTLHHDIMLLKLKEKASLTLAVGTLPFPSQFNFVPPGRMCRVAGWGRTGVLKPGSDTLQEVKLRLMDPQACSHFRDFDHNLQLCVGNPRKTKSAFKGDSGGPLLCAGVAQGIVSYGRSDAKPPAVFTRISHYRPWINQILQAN
Description: Inhibition of human recombinant chymase.

Series [6] concerns Mus musculus. Description: Inhibition of DNFB-induced ear edema in mouse chronic dermatitis model at 10 mg/kg, ip after 24 hrs relative to control. The following applies: route intraperitoneal. It is filed as functional. Put shortly: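 Chronic dermatitis in mice induced by repeated DNFB painting; intraperitoneal dosing at 10 mg/kg once daily over the experimental period. Ear thickness measured 24 h after sixth DNFB application, expressed as inhibition ratio against vehicle group; Student's t test.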

A word on the inhibition in vivo: it is the change of the read-out against control, counted positive when it falls. A high value points to strong suppression. In general, IC50 refers to the concentration that gives 50% inhibition. The half-life is the time in which the quantity being followed falls by half. With `CC[C@@H](NC(=O)N1CC(=O)NC[C@H](Cc2cc(Cl)ccc2OC)C1=O)c1ccc(C(=O)O)c(N)c1`, in the series with Mus musculus [1], 10 mg/kg produced 35.8% inhibition in vivo. Further, the IC50 was 23 µM in series [2], above 100 µM in series [3], 28 µM against Cathepsin G and above 100 µM in series [5]. In series [4], this compound had a half-life at 10 µM of 6.1 h.
With `CCC(NC(=O)N1CC(=O)NCC(Cc2cc(Cl)ccc2OC)C1=O)c1ccccc1` (centres undefined), in series [4], the half-life at 10 µM was 6.3 h.
The same measure, in the same setting: in the case of `COc1ccc(Cl)cc1CC1CNC(=O)CN(C(=O)NC(c2ccccc2)C(C)C)C1=O` (centres undefined) it was 8 h.
Consider `COc1ccc(Cl)cc1CC1CNC(=O)CN(C(=O)N(C)Cc2ccccc2)C1=O` (racemic), for which the IC50 at Chymase is above 100 µM. In series [4], this compound gave a half-life at 10 µM above 48 h.
Take `CCCC(NC(=O)N1CC(=O)NCC(Cc2cc(Cl)ccc2OC)C1=O)c1ccccc1` (centres undefined): the half-life at 10 µM in series [4] was 7.6 h.
Consider `COc1ccc(Cl)cc1CC1CNC(=O)CN(C(=O)NC(c2ccccc2)c2ccccc2)C1=O` (racemic), for which the IC50 at Chymase was above 100 µM. The half-life at 10 µM in series [4] was 16.5 h.
For `COc1ccc(Cl)cc1CC1CNC(=O)CN(C(=O)NCCc2ccccc2)C1=O` (racemic), in series [4], the half-life at 10 µM was 12.9 h.
The same measure, in the same setting: in the case of `COc1ccc(Cl)cc1CC1CNC(=O)CN(C(=O)NC(C)c2ccccc2)C1=O` (centres undefined) it was 6.2 h; in that of `COc1ccc(Cl)cc1CC1CNC(=O)CN(C(=O)NCc2ccccc2)C1=O` (racemic), 6.8 h.
On to `CC[C@@H](NC(=O)N1CC(=O)NC[C@@H](Cc2cc(Cl)ccc2OC)C1=O)c1cccc(C(=O)O)c1`, for which 10 mg/kg produced 22.9% inhibition in vivo in the series with Mus musculus [1]. Further, the half-maximal inhibitory concentration (IC50) in series [2] was 56 µM; in series [3] it was above 100 µM; on Cathepsin G it was 8 µM; in series [5] it was above 100 µM. The compound further gave a half-life at 10 µM in series [4] of 7.4 h.
In the series on Mus musculus [1], `CC[C@@H](NC(=O)N1CC(=O)NC[C@@H](Cc2cc(Cl)ccc2OC)C1=O)c1ccc(C(=O)O)c(N)c1` came in with an inhibition in vivo at 10 mg/kg of 29.7%. Besides, the IC50 was above 100 µM in series [2], above 100 µM in series [3], 16 µM at Cathepsin G and above 100 µM in series [5]. The compound further had a half-life at 10 µM in series [4] of 6.7 h.
In the series on Mus musculus [6], `C[C@]12C=CC(=O)C=C1CC[C@@H]1[C@@H]2[C@@H](O)C[C@@]2(C)[C@H]1CC[C@]2(O)C(=O)CO` [PREDNISOLONE] returned an inhibition in vivo at 10 mg/kg of 54.6%.
